Compound activity: PubChem BioAssay, several laboratories
Most compounds without a hit are left out; they make up all but 4% or so of the library.
PHOSPHO1 inh: blocks human PHOSPHO1 phosphatase activity | Q8TCT1 | recombinant PHOSPHO1, absorbance phosphatase assay | inhibition, % at 13.3 µM | hit rate 1.1% among 290,000; in the data active = inhibition above about 60%
KCNQ1 pot: human KCNQ1 channel potentiation or activation; P51787; CHO-K1 KCNQ1, thallium flux FluxOR fluorescence; stronger effect = higher value; B-score at 10 µM; hit rate 0.35% among 310,000;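 active = fluorescence ratio B-score, a plate-corrected score, at least three library SD, with initial intensity B-score within 5 SD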
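Material: CHO-K1 cells stably expressing KCNQ1. Medium: assay buffer for compound exposure, DMSO matched across wells. Reagent: K+/Tl+ depolarizing stimulus. Compound dosing: single-concentration screen. Times: 37 °C overnight plating, 90-min dark dye load, 20-min compound pretreatment. Technique: FluxOR Tl+ flux fluorescence.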
KCNK3 inh: human KCNK3 channel inhibition, primary screen; B-score at 10 µM; AID 602410; hit rate 0.84% among 340,000; CHO-KCNK3 thallium flux, FluxOR fluorescence; stronger effect = lower value;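 active = B-score under library mean minus 4 SD, starting fluorescence ratio at most library mean plus 5 SD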;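 note: more negative B-score means stronger inhibition of thallium flux through KCNK3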
hERG rescue: shields human hERG channel from block by proarrhythmic agents. Q12809. hit rate 0.51% among 310,000. AID 1511. activation (rescue from dofetilide block), less the hit threshold, % at 10 µM. CHO-hERG, FluxOR thallium flux, dofetilide IC70 present;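 active = activation above the mean of controls blocked by dofetilide plus 5 SD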;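 note: thallium influx through hERG after potassium depolarization seen as dye fluorescence rise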
Target sequence (Q12809 whole entry, looked up): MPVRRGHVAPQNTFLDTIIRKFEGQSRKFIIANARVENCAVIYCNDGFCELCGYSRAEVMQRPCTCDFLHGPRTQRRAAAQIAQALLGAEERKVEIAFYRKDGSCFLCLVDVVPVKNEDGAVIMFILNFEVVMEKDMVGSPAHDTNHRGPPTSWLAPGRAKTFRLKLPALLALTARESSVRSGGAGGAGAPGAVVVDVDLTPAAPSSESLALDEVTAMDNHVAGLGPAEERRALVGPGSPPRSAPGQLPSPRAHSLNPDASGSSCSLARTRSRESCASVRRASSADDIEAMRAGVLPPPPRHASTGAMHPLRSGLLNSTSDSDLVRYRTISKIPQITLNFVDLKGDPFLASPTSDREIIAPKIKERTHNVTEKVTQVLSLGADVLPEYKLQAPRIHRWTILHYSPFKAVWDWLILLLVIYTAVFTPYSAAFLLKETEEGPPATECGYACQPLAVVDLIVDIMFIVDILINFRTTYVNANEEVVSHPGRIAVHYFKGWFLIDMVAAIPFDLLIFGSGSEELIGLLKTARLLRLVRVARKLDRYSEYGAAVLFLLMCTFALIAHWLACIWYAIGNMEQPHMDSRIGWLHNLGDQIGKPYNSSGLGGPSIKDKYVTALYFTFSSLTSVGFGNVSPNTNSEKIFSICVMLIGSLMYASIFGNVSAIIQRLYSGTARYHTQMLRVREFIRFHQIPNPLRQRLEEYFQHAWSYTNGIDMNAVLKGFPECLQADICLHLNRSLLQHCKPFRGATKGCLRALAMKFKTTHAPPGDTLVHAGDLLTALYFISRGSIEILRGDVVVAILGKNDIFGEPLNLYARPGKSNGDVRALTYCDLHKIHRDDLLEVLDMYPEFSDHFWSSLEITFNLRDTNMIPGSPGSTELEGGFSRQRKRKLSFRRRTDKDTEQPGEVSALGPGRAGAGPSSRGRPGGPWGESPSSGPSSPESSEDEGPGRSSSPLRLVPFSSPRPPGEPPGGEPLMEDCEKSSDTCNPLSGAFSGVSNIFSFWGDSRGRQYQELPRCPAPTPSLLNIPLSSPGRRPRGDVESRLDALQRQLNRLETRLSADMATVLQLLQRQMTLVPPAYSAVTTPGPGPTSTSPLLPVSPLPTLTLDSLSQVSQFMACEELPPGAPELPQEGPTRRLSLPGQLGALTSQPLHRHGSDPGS
KCNK9 block: inhibitors of human KCNK9 two-pore domain potassium channel; Q9NPC2; HEK293 KCNK9, FluxOR thallium flux fluorescence; stronger effect = lower value; B-score at 10 µM; hit rate 1.2% among 310,000;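 active = ratio B-score over 3 SD below the library mean, with starting fluorescence within 5 SD of its mean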;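 note: negative B-score means less thallium flux so channel inhibition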
KCNQ1 block: inhibitors of human KCNQ1 potassium channel; CHO-K1 KCNQ1, FluxOR thallium flux fluorescence; stronger effect = higher value; B-score at 10 µM; hit rate 1.3% among 310,000;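 active = compounds whose thallium flux B-score, printed positive for inhibition, exceeds three library SD while starting fluorescence stays within three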;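 note: channel opened by potassium depolarization with thallium stimulus after 20 min compound exposure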
* marks the source's active call; other numbers are inactive results; i = inactive; / = no result given.

SMILES | PHOSPHO1 inh | KCNQ1 pot | KCNK3 inh | hERG rescue | KCNK9 block | KCNQ1 block
Cc1ccc(C(=O)N/N=C/c2ccc(-c3ccccc3[N+](=O)[O-])o2)cn1 | -6 | i | i | -6 | i | i
CC1C/C(=C/c2cccs2)C(=O)/C(=C/c2cccs2)C1 (centres undefined) | -10 | i | i | -16 | -7.4* | i
CCn1c(SCC(=O)c2ccc(O)c(O)c2)nnc1-c1ccc(C)cc1 | 81* | i | i | -3 | i | i
Cc1cccc(NC(=S)NNC(=O)c2ccccc2OC(F)F)c1 | 72* | i | i | -6 | i | i
Cc1cc(C)cc(NC(=O)N2CCNC(=O)C2CC(=O)Nc2cc(Cl)ccc2Cl)c1 (centres undefined) | 19 | i | i | -5 | i | i
Cc1ccc(/C=c2/sc3nnc(-c4ccccc4Cl)n3c2=O)o1 | 92* | i | i | -12 | i | i
COC(=O)CSc1nc(C2CC2)cc(C(F)(F)F)c1C#N | -2 | i | i | -12 | i | i
NNC(=O)Cn1cnc2ccccc21 | 7 | i | i | -7 | i | i
COC(=O)c1ccccc1CSc1nsc(/C=C/N(C)C)c1C#N | -144 | i | i | -20 | i | 6*
CC(C)(C)c1ccc(C(=O)NNc2ncccc2-n2cccc2)cc1 | 12 | i | i | -6 | i | 7*
CCc1cccc(NC(=O)C2CCCN(c3ncnc4c3nc3n4CCCCC3)C2)c1 (centres undefined) | 63* | i | i | -14 | i | i
Cc1cc(C(=O)CSc2nc3ccccc3c(=O)n2C)c(C)n1Cc1ccc2c(c1)OCO2 | 20 | i | i | -26 | -7.9* | i
COc1ccc(OC)c(C(c2nnnn2C2CCCC2)N2CCN(c3ccccc3F)CC2)c1 (centres undefined) | 6 | i | i | -7 | -8.9* | i
N#C/C(=C\c1ccc(O)c([N+](=O)[O-])c1)c1nc2ccccc2s1 | 0 | i | i | -9 | i | 6*
C/C(=C/C(=O)O)C(=O)Nc1cccc(C(F)(F)F)c1 | -15 | i | i | -5 | i | i
O=C(COc1ccc(-c2ccccc2)cc1)N/N=C/c1cc(O)ccc1Br | -12 | i | i | -5 | i | 11*
COc1cc(/C=C2/C(=O)NN(c3ccc(Cl)c(Cl)c3)C2=O)cc([N+](=O)[O-])c1O | 22 | i | i | 6.2* | i | i
CN(C(=S)NC(=O)c1ccccc1Br)C1CCCCC1 | -32 | 13* | i | 2 | i | i
COc1ccc(S(=O)(=O)N2CCN(c3ccccc3)CC2)cc1 | 60* | i | i | -6 | i | i
Cc1cccc(NC(=O)NCCCCc2ccccc2)c1 | 24 | i | i | -2 | i | i
COc1cccc(N2CCN(c3ccc(S(=O)(=O)N4CCN(C)CC4)cc3[N+](=O)[O-])CC2)c1 | / | / | i | / | / | /
Cc1c(Cc2ccccc2)c(=O)oc2c(C)c(OC(C)C(=O)N[C@@H](Cc3ccccc3)C(=O)O)ccc12 (some centres undefined) | 13 | i | i | -16 | i | i
COC(=O)COC(=O)c1ccc(-n2nnnc2SC)cc1 | -16 | i | i | -7 | i | i
CCSc1nsc(NC(=O)Nc2ccccc2Cl)n1 | / | / | i | / | / | /
O=C(CCN1C(=O)C2CCCCC2C1=O)N1CCN(S(=O)(=O)c2cccc(F)c2)CC1 (centres undefined) | / | i | i | -8 | i | i
SMILES | PHOSPHO1 inh | KCNQ1 pot | KCNK3 inh | hERG rescue | KCNK9 block | KCNQ1 block
Cc1ccccc1NC(=O)C1c2cccc[n+]2CC(=O)N1Cc1ccc2c(c1)OCO2 (centres undefined) | -31 | i | i | -8 | i | i
COCCNC(=O)C(c1cccc(OC)c1)N(Cc1cccs1)C(=O)Cn1nnc2ccccc21 (centres undefined) | -4 | i | i | -8 | i | i
Cc1ccc(C(=O)NC(=S)N(C)C2CCCCC2)cc1Br | 5 | 16* | i | 2 | i | i
COc1ccc(CCN2CC34C=CC(O3)C(C(=O)NCc3ccccc3Cl)C4C2=O)cc1OC (centres undefined) | 0 | i | i | 4.7* | i | i
CC(C)CC(=O)N1CCN(c2ccc([N+](=O)[O-])c(NCc3ccccc3)c2)CC1 | / | i | i | -3 | i | i
CN1CCN(CCCNC(=O)c2ccc(Cn3c(=S)[nH]c4ccc(Br)cc4c3=O)cc2)CC1 | 11 | i | i | -15 | i | i
CC(c1ccco1)N(C(=O)c1ccccc1NS(=O)(=O)c1cccc([N+](=O)[O-])c1)c1ccccn1 (centres undefined) | -5 | i | i | -18 | i | 7*
CC(=O)Nc1ccc(SC(C)C(=O)NC2CCCC2)cc1 (centres undefined) | 12 | i | i | -2 | i | i
CCN(CC)S(=O)(=O)c1ccc(NC(=O)CO/N=C(\N)c2ccccc2)cc1 | / | i | i | -17 | i | i
Cc1ccc(S(=O)(=O)N/N=C/c2cc(Br)c(C)o2)cc1 | 91* | i | i | -8 | i | i
O=C(/C=C/c1cccc([N+](=O)[O-])c1)NCCSCc1ccc(Cl)cc1Cl | 3 | i | i | -13 | -14* | i
O=c1c2cc(Br)ccc2[nH]c(=S)n1Cc1ccccn1 | 3 | i | i | -6 | i | i
NNC(=S)NC1CCCCCCCCCCC1 | 20 | i | i | -18 | i | 8*
O=c1[nH]c(/C(=N\O)c2ccccc2)no1 | 29 | i | i | -9 | -7.2* | i
O=C(CCc1ccccc1)NC(=S)Nc1ccccc1Br | 20 | i | i | 5.0* | i | i
CC(C)c1ccc(CNc2ccc([N+](=O)[O-])cn2)cc1 | 20 | i | i | -11 | i | 7*
CC1CCN(S(=O)(=O)c2ccc(C(=O)Nc3nnc(C4=COCCO4)o3)cc2)CC1 | 3 | i | i | -3 | i | i
Fc1ccc(-n2nnc(-c3cccnc3)n2)cc1 | 35 | i | i | -1 | i | i
CC1Cc2ccccc2N1C(=S)NC(=O)c1ccco1 (centres undefined) | 32 | i | i | 6.7* | i | i
